What was measured:
[1] = biological target: T1, Amine oxidase [flavin-containing] B (Rattus norvegicus, UniProt P19643); assay: Ex-Vivo Time course of evaluation for the percentage inhibition of MAO-B for 4 hr at single dose 5 mg/kg through oral gavage [p<0.05 (Bonferroni''s test)]; type: organism-based; design: dose 5 mg/kg, route oral
T1 sequence (P19643 whole entry): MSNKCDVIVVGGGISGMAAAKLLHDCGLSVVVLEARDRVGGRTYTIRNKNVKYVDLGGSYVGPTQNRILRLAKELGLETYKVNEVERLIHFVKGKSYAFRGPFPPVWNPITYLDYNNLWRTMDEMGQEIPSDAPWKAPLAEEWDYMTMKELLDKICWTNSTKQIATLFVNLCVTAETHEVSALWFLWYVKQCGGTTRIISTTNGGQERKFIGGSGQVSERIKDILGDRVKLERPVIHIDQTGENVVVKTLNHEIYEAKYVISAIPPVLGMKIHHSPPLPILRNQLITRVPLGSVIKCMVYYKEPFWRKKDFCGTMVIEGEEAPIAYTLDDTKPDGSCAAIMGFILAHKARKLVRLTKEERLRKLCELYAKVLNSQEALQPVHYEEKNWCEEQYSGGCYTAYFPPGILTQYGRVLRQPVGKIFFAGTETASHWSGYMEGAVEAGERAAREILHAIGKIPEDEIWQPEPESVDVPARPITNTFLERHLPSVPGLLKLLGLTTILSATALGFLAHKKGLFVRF
Procedure, shortened: (§1)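 Fasted male Sprague-Dawley rats (150 g) dosed orally by gavage, drug suspended in Tween 80 plus 0.5% methylcellulose; vehicle controls. The 100 mg/kg arm was dosed daily for 9 days. Four rats per time point; brains frozen and homogenized in 0.1 M phosphate pH 7.4. Assayed at 37 °C with 8 μM [14C]PEA for 1 min; toluene/ethyl acetate extraction. Percent inhibition vs control, mean ± SEM.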

[2] = biological target: T2, Amine oxidase [flavin-containing] A (Rattus norvegicus, UniProt P21396); assay: In vitro inhibitory activity on rat brain by monoamine oxidase A (MAO-A)
T2 sequence (P21396 whole entry): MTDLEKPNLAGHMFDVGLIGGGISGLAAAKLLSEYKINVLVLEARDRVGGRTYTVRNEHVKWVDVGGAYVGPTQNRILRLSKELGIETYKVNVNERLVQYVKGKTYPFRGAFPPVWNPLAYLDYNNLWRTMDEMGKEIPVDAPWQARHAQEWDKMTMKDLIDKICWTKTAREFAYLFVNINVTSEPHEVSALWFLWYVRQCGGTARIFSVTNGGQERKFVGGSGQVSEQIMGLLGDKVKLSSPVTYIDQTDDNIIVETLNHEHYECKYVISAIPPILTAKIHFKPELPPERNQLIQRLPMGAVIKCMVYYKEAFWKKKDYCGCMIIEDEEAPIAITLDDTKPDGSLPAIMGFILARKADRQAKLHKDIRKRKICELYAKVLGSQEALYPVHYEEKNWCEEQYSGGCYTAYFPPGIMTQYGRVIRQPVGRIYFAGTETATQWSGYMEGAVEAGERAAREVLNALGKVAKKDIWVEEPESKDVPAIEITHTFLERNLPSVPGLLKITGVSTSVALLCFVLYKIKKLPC
Procedure, shortened: (§2)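 Radiochemical assay at 37 °C, pH 7.4: MAO A with 10 μM [14C]5-HT, MAO B with 5 μM [14C]PEA. Drug preincubated 20 min with enzyme. Three experiments in duplicate.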

[3] = biological target: T1, Amine oxidase [flavin-containing] B; assay: Ex-Vivo Time course of evaluation for the percentage inhibition of MAO-B for 48 hr at single dose 5 mg/kg through oral gavage; type: organism-based; design: dose 5 mg/kg, route oral; procedure, shortened: as §1
[4] = biological target: T1, Amine oxidase [flavin-containing] B; assay: In vitro inhibitory activity on rat brain MAO-B.; procedure, shortened: as §2
[5] = biological target: T1, Amine oxidase [flavin-containing] B; assay: Ex-Vivo Time course of evaluation for the percentage inhibition of MAO-B for 1 hr at single dose 5 mg/kg through oral gavage (p<0.001); type: organism-based; design: dose 5 mg/kg, route oral; procedure, shortened: as §1
[6] = biological target: T1, Amine oxidase [flavin-containing] B; assay: Ex-Vivo Time course of evaluation for the percentage inhibition of MAO-B for 0.5 hr at single dose 5 mg/kg through oral gavage; type: organism-based; design: dose 5 mg/kg, route oral; procedure, shortened: as §1
[7] = biological target: T1, Amine oxidase [flavin-containing] B; assay: Ex-Vivo percentage inhibition of MAO-B after 24 hr single 5 mg/kg dose by oral gavage; type: organism-based; design: dose 5 mg/kg, route oral
Procedure, shortened: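 Ex vivo oral gavage in fasted male Sprague-Dawley rats (Tween 80 / 0.5% methylcellulose), four rats per group. Brain homogenate taken 24 h after dosing. MAO B assayed with 8 μM [14C]PEA, 1 min at 37 °C; percent inhibition vs vehicle control.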

[8] = biological target: T1, Amine oxidase [flavin-containing] B; assay: Ex-Vivo Time course of evaluation for the percentage inhibition of MAO-B for 1 hr at single dose 5 mg/kg through oral gavage; type: organism-based; design: dose 5 mg/kg, route oral; procedure, shortened: as §1
[9] = biological target: T1, Amine oxidase [flavin-containing] B; assay: Ex-Vivo Time course of evaluation for the percentage inhibition of MAO-B for 4 hr at single dose 5 mg/kg through oral gavage; type: organism-based; design: dose 5 mg/kg, route oral; procedure, shortened: as §1
[10] = biological target: T2, Amine oxidase [flavin-containing] A; assay: In Vitro evaluation for the inhibitory activity on rat brain by MAO-A at 100 uM; No Inhibition
Procedure, shortened: (§3)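 Male Sprague-Dawley rat brain crude mitochondrial fraction, 0.195 mg protein/mL. Radiochemical assay at 37 °C, pH 7.4: MAO A with 10 μM [14C]5-HT, MAO B with 5 μM [14C]PEA. Drug preincubated 20 min with enzyme. […] Three experiments in duplicate.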

[11] = biological target: T2, Amine oxidase [flavin-containing] A; assay: In Vitro evaluation for the inhibitory activity on rat brain by MAO-A at 100 uM; procedure, shortened: as §3
[12] = biological target: T1, Amine oxidase [flavin-containing] B; assay: Ex-Vivo Time course of evaluation for the percentage inhibition of MAO-B for 0.5 hr at single dose 5 mg/kg through oral gavage (p<0.001); type: organism-based; design: dose 5 mg/kg, route oral; procedure, shortened: as §1
[13] = biological target: T1, Amine oxidase [flavin-containing] B; assay: Ex-Vivo Time course of evaluation for the percentage inhibition of MAO-B for 4 hr at single dose 5 mg/kg through oral gavage (p<0.001); type: organism-based; design: dose 5 mg/kg, route oral; procedure, shortened: as §1
[14] = biological target: T1, Amine oxidase [flavin-containing] B; assay: Compound was evaluated for the time-dependence inhibition of MAO-B at 30 minutes pre-incubation periods
Procedure, shortened: (§4)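 Male Sprague-Dawley rat brain crude mitochondrial fraction, MAO B. Drug preincubated with enzyme at 37 °C for 0, 20, 30 or 60 min, then radiochemical assay with 5 μM [14C]PEA at pH 7.4. IC50 read graphically from 9–12 concentrations; three experiments in duplicate.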

[15] = biological target: T1, Amine oxidase [flavin-containing] B; assay: Compound was evaluated for the time-dependence inhibition of MAO-B at 0 minute pre-incubation periods; procedure, shortened: as §4
[16] = biological target: T1, Amine oxidase [flavin-containing] B; assay: Compound was evaluated for the time-dependence inhibition of MAO-B at 20 minutes pre-incubation periods; procedure, shortened: as §4
[17] = biological target: T2, Amine oxidase [flavin-containing] A; assay: Compound was evaluated for the time-dependence inhibition of MAO-A at 60 minutes of preincubated period. values are same with or without pre-incubation
[18] = Selectivity for B form was estimated by the ratio of IC50 (MAO A) at 60 min to that of (MAO B)
[19] = biological target: T1, Amine oxidase [flavin-containing] B; assay: Compound was evaluated for the time-dependence inhibition of MAO-B at 60 minutes preincubation periods; procedure, shortened: as §4
[20] = biological target: T1, Amine oxidase [flavin-containing] B; assay: Ex-Vivo Time course of evaluation for the percentage inhibition of MAO-B for 1 hr at single dose 5 mg/kg through oral gavage (p<0.01); type: organism-based; design: dose 5 mg/kg, route oral; procedure, shortened: as §1

SMILES	IC50 [2] [nM]	inhibition at 5 mg/kg [3] [%]	IC50 [4] [nM]	inhibition at 5 mg/kg [6] [%]	inhibition at 5 mg/kg [7] [%]	also measured
Cc1ccc(COc2ccc(-c3nn(CCC#N)c(=O)o3)cc2)cc1	25000	1	15	9	-3	inhibition at 5 mg/kg [1]: 14%; inhibition at 5 mg/kg [5]: 22%
N#CCCN1N=C(c2ccc(OCc3ccc(Cl)cc3)cc2)OCC1=O	3400		100			
N#CCCn1nc(-c2ccc(OCc3ccc(Cl)cc3)cc2)oc1=S	2700		690			
N#CCCn1nc(-c2ccc(OCc3cccc(Cl)c3)cc2)oc1=S	11000		160			
COc1ccc(COc2ccc(-c3nn(CCC#N)c(=O)o3)cc2)cc1	16000		27			
N#CCCN1N=C(c2ccc(OCc3ccccc3)cc2)OCC1=O	160000	16	18	21	23	inhibition at 5 mg/kg [8]: 31%; inhibition at 5 mg/kg [9]: 22%
N#CCCCCn1nc(-c2ccc(OCc3ccccc3)cc2)oc1=O			490			IC50 [10]: Not Active
N#CCCn1nc(-c2ccc(OCc3ccccc3)cc2)sc1=O	45000	9	8	44	15	inhibition at 5 mg/kg [8]: 52%; inhibition at 5 mg/kg [9]: 45%
Cc1ccc(COc2ccc(C3=NN(CCC#N)C(=O)CO3)cc2)cc1	250000		320			
N#CCCN1N=C(c2ccc(OCc3ccc([N+](=O)[O-])cc3)cc2)OCC1=O	2000		300			
COc1ccc(COc2ccc(C3=NN(CCC#N)C(=O)CO3)cc2)cc1	45000		88			
COc1ccc(COc2ccc(-c3nn(CCC#N)c(=S)o3)cc2)cc1	4800		910			
N#CCCN1N=C(c2ccc(OCc3cccc(Cl)c3)cc2)OCC1=O	13000		13			
CC(C#N)Cn1nc(-c2ccc(OCc3ccccc3)cc2)oc1=O (stereo not given)			2400			inhibition at 100 µM [11]: 13%
N#CCCn1nc(-c2ccc(OCc3ccc(Cl)cc3)cc2)oc1=O	3300	6	7.5		-6	inhibition at 5 mg/kg [12]: 30%; inhibition at 5 mg/kg [5]: 54%; inhibition at 5 mg/kg [13]: 47%
Cc1cccc(COc2ccc(C3=NN(CCC#N)C(=O)CO3)cc2)c1	40000		31			

SMILES	IC50 [2] [nM]	inhibition at 5 mg/kg [3] [%]	IC50 [4] [nM]	inhibition at 5 mg/kg [6] [%]	inhibition at 5 mg/kg [7] [%]	also measured
N#CCCCn1nc(-c2ccc(OCc3ccccc3)cc2)oc1=O			410			IC50 [10]: Not Active
N#CCCn1nc(-c2ccc(OCc3cccc(Cl)c3)cc2)oc1=O	7400	4	12	1	-7	inhibition at 5 mg/kg [1]: 29%; inhibition at 5 mg/kg [5]: 36%
N#CCCn1nc(-c2ccc(OCc3ccccc3)cc2)sc1=S	160000	10	16	27	8	inhibition at 5 mg/kg [8]: 18%; inhibition at 5 mg/kg [9]: 8%
N#CCCn1nc(-c2ccc(OCc3ccc([N+](=O)[O-])cc3)cc2)oc1=O	11000		5500			
Cc1cccc(COc2ccc(-c3nn(CCC#N)c(=O)o3)cc2)c1	20000	-3	8	6	-3	inhibition at 5 mg/kg [8]: 16%; inhibition at 5 mg/kg [9]: 15%
COc1cccc(COc2ccc(C3=NN(CCC#N)C(=O)CO3)cc2)c1	32000		68			
CC(C#N)n1nc(-c2ccc(OCc3ccccc3)cc2)oc1=O (stereo not given)			48000			inhibition at 100 µM [11]: 4%
Cc1cccc(COc2ccc(-c3nn(CCC#N)c(=S)o3)cc2)c1	14000		66			
N#CCCn1nc(-c2ccc(OCc3ccccc3)cc2)oc1=S	12000	8	4.4	68	21	IC50 [14]: 4.7 nM; inhibition at 5 mg/kg [8]: 84%; IC50 [15]: 47 nM; IC50 [16]: 6.6 nM; IC50 [17]: 12000 nM; inhibition at 5 mg/kg [9]: 74%; Selectivity [18]: 3200; IC50 [19]: 3.7 nM
N#CCCn1nc(-c2ccc(OCc3ccc([N+](=O)[O-])cc3)cc2)oc1=S	2600		4300			
Cc1ccc(COc2ccc(-c3nn(CCC#N)c(=S)o3)cc2)cc1	10000		400			
N#CCn1nc(-c2ccc(OCc3ccccc3)cc2)oc1=O			60			IC50 [10]: Not Active
N#CCCN1N=C(c2ccc(OCc3ccccc3)cc2)OCC1=S	25000	9	140	12	-4	inhibition at 5 mg/kg [8]: 3%; inhibition at 5 mg/kg [9]: 5%
O=c1oc(-c2ccc(OCc3ccccc3)cc2)nn1CCO	140000		3.7	65	8	IC50 [14]: 4.4 nM; inhibition at 5 mg/kg [8]: 82%; IC50 [15]: 33 nM; IC50 [16]: 4.6 nM; IC50 [17]: 140000 nM; inhibition at 5 mg/kg [9]: 70%; Selectivity [18]: 30400; IC50 [19]: 4.6 nM
COc1cccc(COc2ccc(-c3nn(CCC#N)c(=S)o3)cc2)c1	8100		100			
COc1cccc(COc2ccc(-c3nn(CCC#N)c(=O)o3)cc2)c1	19000	-7	29	12	-3	inhibition at 5 mg/kg [9]: 6%; inhibition at 5 mg/kg [20]: 19%

Reference: ChEMBL document CHEMBL1126975 (J Med Chem, 1993)
